Measurements collected from several papers.
Protocols differ between the studies behind these lines.
SPHK1: Sphingosine kinase 1 (SPHK1, Homo sapiens, UniProt Q9NYA1)
ADORA2A: Adenosine receptor A2a (ADORA2A, Homo sapiens, UniProt P29274)
CNR1: Cannabinoid receptor 1 (CNR1, Homo sapiens, UniProt P21554)
HRH4: Histamine H4 receptor (HRH4, Homo sapiens, UniProt Q9H3N8)
PIK3C2B: Phosphatidylinositol 4-phosphate 3-kinase C2 domain-containing subunit beta (PIK3C2B, Homo sapiens, UniProt O00750)
EHMT1: Histone-lysine N-methyltransferase EHMT1 (EHMT1, Homo sapiens, UniProt Q9H9B1)
PDE5A: cGMP-specific 3',5'-cyclic phosphodiesterase (PDE5A, Homo sapiens, UniProt O76074)
EDNRA: Endothelin-1 receptor (EDNRA, Homo sapiens, UniProt P25101)
PARP1: Poly [ADP-ribose] polymerase 1 (PARP1, Homo sapiens, UniProt P09874)

SMILES | target | assay | setting | inhibition
[H]/N=C(/N)N1CCC[C@H]1c1nc(-c2ccc(OCCC=CCCCC)c(C(F)(F)F)c2)no1 | SPHK1 | enzyme activity, inhibitor, radiometric | 1 µM | 4%
COc1ccc(F)cc1C(=O)NCc1ccc(-c2nn([C@@H](C)C(F)(F)F)c(N)c2C(N)=O)cc1 | Mitogen-activated protein kinase kinase kinase 3 (MAP3K3, Homo sapiens, UniProt Q99759) | target engagement in cells, inhibitor, chemoproteomics | 0.1 µM | 26.3%
COc1ccc(-n2nc(OCCCN3CCCCC3)ccc2=O)cc1 | Sodium channel protein type 9 subunit alpha (SCN9A, Homo sapiens, UniProt Q15858) | ligand displacement | 1 µM | 32.1%
COc1ccc(-c2nc3cc(CN4CCCCC4)ccc3o2)cc1OC | ADORA2A | ligand displacement, radioligand | 10 µM, cell membranes | 18%
O=C(Nc1ccc(S(=O)(=O)N2CCC(Cl)CC2)cc1)c1ccc([N+](=O)[O-])o1 | CNR1 | ligand displacement, radioligand | 10 µM | 20%
O=C(c1ccc(F)cc1)N(Cc1ccccc1)C1CCCCC1 | CNR1 | cell-free assay | 10 µM | 18%
CCN(CC)c1ccc(C2Nc3ccc(C(=O)c4ccccc4)cc3NC3=C2C(=O)CC(C)(C)C3)cc1 (stereo not shown) | HRH4 | ligand displacement, radioligand | 10 µM | 12%
CS(=O)(=O)Nc1cccc(-c2csc(NC(=O)CSc3nc4nccnc4c(=O)n3CCc3ccccc3)n2)c1 | PIK3C2B | enzyme activity, inhibitor | 10 µM | 19%
Cc1cc(O)c(C=O)c2c1C(=O)Oc1c(C)c(O)c3c(c1O2)C(O)OC3=O (stereo not shown) | EHMT1 | cell-free assay | 10 µM | -4%
COc1cc(NC(C)=O)c(Cl)cc1C(=O)Nc1nccs1 | 5-hydroxytryptamine receptor 2A (HTR2A, Homo sapiens, UniProt P28223) | ligand displacement, radioligand | 10 µM | 8.7%
C=CCN1C(=O)[C@H]2Cc3c([nH]c4ccccc34)[C@@H](c3ccc(Br)s3)N2C1=O | PDE5A | enzyme activity, inhibitor, FP | 10 µM | 96%
O=C1N=C(N2CCCCN2)S/C1=C\c1ccc(F)cc1O | EDNRA | ligand displacement, radioligand | 10 µM | < 10%
CC(C)(C)OC(=O)N1CCN(Cc2ccc3oc(-c4ccco4)nc3c2)CC1 | ADORA2A | ligand displacement, radioligand | 10 µM, cell membranes | 15%
O=C(c1ccc(Cl)cc1)N(Cc1ccccc1)C1CCCCC1 | ADORA2A | cell-free assay | 10 µM | 9.1%
[H]/N=C(\N)N1CCC[C@H]1c1nc(-c2ccc(OCC=Cc3cccc(Br)c3)c(C(F)(F)F)c2)no1 | SPHK1 | enzyme activity, inhibitor, radiometric | 1 µM | 12%
CCCNc1nc2ccccc2n1Cc1ccc(Cl)cc1 | HRH4 | ligand displacement | 10 µM | -8.89%
CN(C)C1CCN(CC#Cc2nn(C3CCCC3)c3nc(NCc4ccccc4)ncc23)C1 (stereo not shown) | Aurora kinase B (AURKB, Homo sapiens, UniProt Q96GD4) | enzyme activity, inhibitor, FRET | 10 µM | 51%
[H]/N=C(\N)N1CCC[C@H]1c1nc(-c2ccc(OCCC=Cc3ccc(C(F)(F)F)cc3)c(C(F)(F)F)c2)no1 | SPHK1 | enzyme activity, inhibitor, radiometric | 1 µM | 5%
COc1ccc([C@@H]2c3[nH]c4ccccc4c3C[C@H]3C(=O)N(C(C)(C)C)C(=O)N23)cc1OC | PDE5A | enzyme activity, inhibitor, FP | 50 µM | 79%
O=C1C=C2CC3(O)COc4c(ccc(O)c4O)C3=C2C=C1O (stereo not shown) | EHMT1 | cell-free assay | 10 µM | 11%
Oc1cccc(Nc2nc(-c3ccc(F)cc3F)cs2)c1 | EDNRA | cell-free assay | 10 µM | -11.2%
COc1ccc(-c2nc3cc(CCN4CCCCC4)ccc3o2)cc1OC | ADORA2A | ligand displacement, radioligand | 10 µM, cell membranes | 10%
CCN(Cc1ccccc1C(F)(F)F)C(=O)C1CCN(S(=O)(=O)c2ccc3[nH]ncc3c2)CC1 | EDNRA | ligand displacement, radioligand | 10 µM | 1%

SMILES | target | assay | setting | inhibition
O=C(O)c1cc(O)c2c(c1)[C@H]([C@H]1c3cc(C(=O)O)cc(O)c3C(=O)c3c(O[C@@H]4O[C@H](CO)[C@@H](O)[C@H](O)[C@H]4O)cccc31)c1cccc(O[C@@H]3O[C@H](CO)[C@@H](O)[C@H](O)[C@H]3O)c1C2=O | EHMT1 | cell-free assay | 10 µM | 16%
COc1ccc(-c2nc3cc(CCCN4CCCCC4)ccc3o2)cc1OC | ADORA2A | ligand displacement, radioligand | 10 µM, cell membranes | 10%
O=C(Oc1cc(O)cc2c1C[C@@H](OC(=O)c1cc(O)c(O)c(O)c1)[C@@H](c1cc(O)c(O)c(O)c1)O2)c1cc(O)c(O)c(O)c1 | EHMT1 | cell-free assay | 10 µM | -4%
CCc1ccc(CCc2ccc(-c3noc([C@@H]4CCCN4C(=N)N)n3)cc2C(F)(F)F)cc1 | SPHK1 | enzyme activity, inhibitor, radiometric | 1 µM | 13%
CC(C)(C)N1C(=O)[C@H]2Cc3c([nH]c4ccccc34)[C@@H](c3cccnc3)N2C1=O | PDE5A | enzyme activity, inhibitor, FP | 50 µM | 90%
COc1ccc(CCc2ccc(-c3noc([C@@H]4CCCN4C(=N)N)n3)cc2C(F)(F)F)cc1 | SPHK1 | enzyme activity, inhibitor, radiometric | 1 µM | 0%
O=C(NCCNC(=O)c1n[nH]c(=O)c2ccccc12)c1cccc(CN2C(=O)CNC2=O)c1 | PARP1 | enzyme activity, inhibitor | 0.5 µM | ~50%
COC(=O)[C@H]1Cc2c([nH]c3ccccc23)[C@@H](c2ccc(OC)c(OC)c2)N1C(=O)CCl | PDE5A | enzyme activity, inhibitor, FP | 50 µM | 70%
O=C1C=CC(=O)c2c(O)cccc21 | EHMT1 | cell-free assay | 10 µM | -1%
COCCOc1ccc(N2CCN(Cc3ccc4oc(-c5ccco5)nc4c3)CC2)cc1 | ADORA2A | ligand displacement, radioligand | 10 µM, cell membranes | 14%
Cn1cncc1C1=CN(c2ncnc3[nH]cnc23)CCS1 | Interleukin-1 receptor-associated kinase-like 2 (IRAK2, Homo sapiens, UniProt O43187) | enzyme activity, inhibitor, radiometric | 2 µM | 85%
Ic1cccc2cnccc12 | CNR1 | ligand displacement, radioligand | 10 µM | 3%
COC(=O)[C@@H]1Cc2c([nH]c3ccccc23)[C@H](c2ccc(OC)c(OC)c2)N1 | PDE5A | enzyme activity, inhibitor, FP | 50 µM | 8%
CCCCC=CCOc1ccc(-c2noc([C@@H]3CCCN3C(=N)N)n2)cc1C(F)(F)F | SPHK1 | enzyme activity, inhibitor, radiometric | 1 µM | 18%
CCN1C(=O)[C@@H]2Cc3c([nH]c4ccccc34)[C@@H](c3ccc(OC)c(OC)c3)N2C1=O | PDE5A | enzyme activity, inhibitor, FP | 50 µM | 75%
O=C1NCCCc2ccc(F)cc21 | PARP1 | enzyme activity, inhibitor | 10 µM | 15%
COC(=O)[C@@H]1Cc2c([nH]c3ccccc23)[C@@H](c2cccnc2)N1 | PDE5A | enzyme activity, inhibitor, FP | 50 µM | 41%
N=C(N)N1CCC[C@H]1c1nc(-c2ccc(CCc3ccc(C(F)(F)F)cc3)c(C(F)(F)F)c2)no1 | SPHK1 | enzyme activity, inhibitor, radiometric | 1 µM | 12%
COc1cc(OC)c2c(=O)[nH]c(-c3c[nH]c4ncccc34)nc2c1 | PARP1 | enzyme activity, inhibitor, ELISA | 10 µM | 31%
O=C(CSc1nc2nccnc2c(=O)n1CCc1ccccc1)Nc1nccs1 | PIK3C2B | enzyme activity, inhibitor | 10 µM | 68%
O=c1oc2c(O)c(O)cc3c(=O)oc4c(O)c(O)cc1c4c23 | EHMT1 | cell-free assay | 10 µM | 6%
CCN1C(=O)[C@H]2Cc3c([nH]c4ccccc34)[C@H](c3cccnc3)N2C1=O | PDE5A | enzyme activity, inhibitor, FP | 50 µM | 58%
O=C1CCCc2ccc(F)cc2N1 | PARP1 | enzyme activity, inhibitor | 10 µM | 0%
